Converted amounts (≈) assume the structure as drawn. The source made the active and inactive calls. The calls are words filed in the database; no cut-off is given here.
Legend:
Candida albicans [1] = assay: Antifungal activity against Candida albicans ATCC 10231 assessed as fungal growth inhibition by double dilution method; assay type: functional
Summary of the method: (§1)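 Broth microdilution after CLSI M27-A3/M38-A2 with minor changes. Single colony grown overnight in YPD at 35 °C, 200 rpm. Compound final range 0.06-31.3 µg/mL; incubated 48 h at 35 °C.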

Candida albicans [2] = assay: Antifungal activity against Candida albicans ATCC 64124 assessed as fungal growth inhibition by double dilution method; assay type: functional
Summary of the method: (§2)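 Broth microdilution after CLSI M27-A3/M38-A2 with minor modifications. A single colony was grown overnight in YPD at 35 °C with shaking at 200 rpm. Cells were mixed 1:1 with compound (final 0.06-31.3 µg/mL, from DMSO stocks) and incubated 48 h at 35 °C.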

Candida albicans [3] = assay: Antifungal activity against itraconazole/fluconazole susceptible Candida albicans ATCC MYA-2876 assessed as fungal growth inhibition by double dilution method; assay type: functional; summary of the method: as §2
Candida albicans [4] = assay: Antifungal activity against itraconazole/fluconazole resistant Candida albicans ATCC 90819 assessed as fungal growth inhibition by double dilution method; assay type: functional; summary of the method: as §2
Candida albicans [5] = assay: Antifungal activity against itraconazole/fluconazole susceptible Candida albicans ATCC MYA-2310 assessed as fungal growth inhibition by double dilution method; assay type: functional; summary of the method: as §2
Candida albicans [6] = assay: Antifungal activity against itraconazole/fluconazole resistant Candida albicans ATCC MYA-1237 assessed as fungal growth inhibition by double dilution method; assay type: functional; summary of the method: as §2
Candida albicans [7] = assay: Antifungal activity against itraconazole/fluconazole resistant Candida albicans ATCC MYA-1003 assessed as fungal growth inhibition by double dilution method; assay type: functional; summary of the method: as §2
Nakaseomyces glabratus [8] = assay: Antifungal activity against Candida glabrata ATCC 2001 assessed as fungal growth inhibition by double dilution method; assay type: functional; summary of the method: as §1
Pichia kudriavzevii [9] = assay: Antifungal activity against Pichia kudriavzevii ATCC 6258 assessed as fungal growth inhibition by double dilution method; assay type: functional; summary of the method: as §1
Nakaseomyces glabratus [10] = assay: Antifungal activity against Candida glabrata ATCC 22019 assessed as fungal growth inhibition by double dilution method; assay type: functional; summary of the method: as §1
[Candida] auris [11] = Antifungal activity against Candida auris AR Bank # 0384 assessed as fungal growth inhibition by double dilution method; assay type: functional; details: Candidozyma auris; summary of the method: as §1
[Candida] auris [12] = Antifungal activity against Candida auris AR Bank # 0390 assessed as fungal growth inhibition by double dilution method; assay type: functional; details: Candidozyma auris; summary of the method: as §1
Cryptococcus neoformans = assay: Antifungal activity against Cryptococcus neoformans ATCC MYA-895 assessed as fungal growth inhibition by double dilution method; assay type: functional; summary of the method: as §1
Aspergillus terreus = assay: Antifungal activity against Aspergillus terreus ATCC MYA-3633 assessed as fungal growth inhibition by double dilution method; assay type: functional
Aspergillus fumigatus [13] = assay: Antifungal activity against Aspergillus fumigatus NRRL 163 assessed as fungal growth inhibition by double dilution method; assay type: functional
Aspergillus flavus = assay: Antifungal activity against Aspergillus flavus ATCC MYA-3631 assessed as fungal growth inhibition by double dilution method; assay type: functional
Aspergillus nidulans = assay: Antifungal activity against Aspergillus nidulans ATCC 38163 assessed as fungal growth inhibition by double dilution method; assay type: functional
Aspergillus fumigatus [14] = assay: Antifungal activity against Aspergillus fumigatus NRRL 5109 assessed as fungal growth inhibition by double dilution method; assay type: functional
Aspergillus fumigatus [15] = assay: Antifungal activity against Aspergillus fumigatus NRRL 6113 assessed as fungal growth inhibition by double dilution method; assay type: functional
[Candida] auris [16] = Antifungal activity against Candida auris AR Bank # 381 assessed as fungal growth inhibition by double dilution method; assay type: functional; details: Candidozyma auris; summary of the method: as §1
[Candida] auris [17] = Antifungal activity against Candida auris AR Bank # 382 assessed as fungal growth inhibition by double dilution method; assay type: functional; details: Candidozyma auris; summary of the method: as §1
[Candida] auris [18] = Antifungal activity against Candida auris AR Bank # 383 assessed as fungal growth inhibition by double dilution method; assay type: functional; details: Candidozyma auris; summary of the method: as §1
[Candida] auris [19] = Antifungal activity against Candida auris AR Bank # 384 assessed as fungal growth inhibition by double dilution method; assay type: functional; details: Candidozyma auris; summary of the method: as §1
[Candida] auris [20] = Antifungal activity against Candida auris AR Bank # 385 assessed as fungal growth inhibition by double dilution method; assay type: functional; details: Candidozyma auris; summary of the method: as §1
[Candida] auris [21] = Antifungal activity against Candida auris AR Bank # 386 assessed as fungal growth inhibition by double dilution method; assay type: functional; details: Candidozyma auris; summary of the method: as §1
[Candida] auris [22] = Antifungal activity against Candida auris AR Bank # 387 assessed as fungal growth inhibition by double dilution method; assay type: functional; details: Candidozyma auris; summary of the method: as §1
[Candida] auris [23] = Antifungal activity against Candida auris AR Bank # 388 assessed as fungal growth inhibition by double dilution method; assay type: functional; details: Candidozyma auris; summary of the method: as §1
[Candida] auris [24] = Antifungal activity against Candida auris AR Bank # 389 assessed as fungal growth inhibition by double dilution method; assay type: functional; details: Candidozyma auris; summary of the method: as §1
[Candida] auris [25] = Antifungal activity against Candida auris AR Bank # 390 assessed as fungal growth inhibition by double dilution method; assay type: functional; details: Candidozyma auris; summary of the method: as §1
Candida duobushaemulonii [26] = assay: Antifungal activity against Candida duobushaemulonii AR Bank # 391 assessed as fungal growth inhibition by double dilution method; assay type: functional; details: Candidozyma duobushaemuli; summary of the method: as §1
Candida duobushaemulonii [27] = assay: Antifungal activity against Candida duobushaemulonii AR Bank # 392 assessed as fungal growth inhibition by double dilution method; assay type: functional; details: Candidozyma duobushaemuli; summary of the method: as §1
[Candida] haemuloni [28] = Antifungal activity against Candida haemulonii AR Bank # 393 assessed as fungal growth inhibition by double dilution method; assay type: functional; details: Candidozyma haemuli; summary of the method: as §1
Candida duobushaemulonii [29] = assay: Antifungal activity against Candida duobushaemulonii AR Bank # 394 assessed as fungal growth inhibition by double dilution method; assay type: functional; details: Candidozyma duobushaemuli; summary of the method: as §1
[Candida] haemuloni [30] = Antifungal activity against Candida haemulonii AR Bank # 395 assessed as fungal growth inhibition by double dilution method; assay type: functional; details: Candidozyma haemuli; summary of the method: as §1
Kodamaea ohmeri = assay: Antifungal activity against Kodamaea ohmeri AR Bank # 396 assessed as fungal growth inhibition by double dilution method; assay type: functional; summary of the method: as §1
Pichia kudriavzevii [31] = assay: Antifungal activity against Pichia kudriavzevii AR Bank # 397 assessed as fungal growth inhibition by double dilution method; assay type: functional; summary of the method: as §1
Clavispora lusitaniae = assay: Antifungal activity against Clavispora lusitaniae AR Bank # 398 assessed as fungal growth inhibition by double dilution method; assay type: functional; summary of the method: as §1
Saccharomyces cerevisiae [32] = assay: Antifungal activity against Saccharomyces cerevisiae AR Bank # 399 assessed as fungal growth inhibition by double dilution method; assay type: functional; summary of the method: as §1
Saccharomyces cerevisiae [33] = assay: Antifungal activity against Saccharomyces cerevisiae AR Bank # 400 assessed as fungal growth inhibition by double dilution method; assay type: functional; summary of the method: as §1
J774.A1 = assay: Cytotoxicity against J774A.1 cells assessed as reduction in cell viability at 31.3 microg/ml; assay type: toxicity, cell-based; details: mouse, dose 31.3 µg/ml
Summary of the method: (§3)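 Cells in DMEM with 10% FBS and 1% Pen/Strep, seeded at 10,000 cells/well and held overnight at 37 °C, 5% CO2. Compounds added at final 31.3-0.12 µg/mL (0.05% DMSO vehicle) for 24 h. Resazurin then added for 6 h; fluorescence read at ex 560/em 590. Triton X-100 1% as positive control; values normalized to vehicle. Run in quadruplicate.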

HEK293 = assay: Cytotoxicity against human HEK-293 cells assessed as reduction in cell viability at 31.3 microg/ml; assay type: toxicity, cell-based; details: dose 31.3 µg/ml; summary of the method: as §3
HepG2 = assay: Cytotoxicity against human HepG2 cells assessed as reduction in cell viability upto 31.3 microg/ml; assay type: toxicity, cell-based; details: dose < 31.3 µg/ml; summary of the method: as §3
Candida albicans [34] = assay: Antifungal activity against Candida albicans ATCC 10231 assessed as fungal growth inhibition by time kill studies; assay type: functional, organism-based
Summary of the method: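 Overnight YPD culture (35 °C, 200 rpm) diluted in RPMI 1640 to ~1×10⁵ CFU/mL. […] Samples at 0, 3, 6, 9, 12, 18 and 24 h were 10-fold diluted and plated on PDA; colonies counted after 48 h at 35 °C. Run in duplicate.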

Candida albicans [35] = assay: Antibiofilm activity against Candida albicans ATCC 10231 assessed as reduction in biofilm production at 1.96 to 3.9 microg/ml by biofilm formation assay; assay type: functional, organism-based; details: dose 1.96-3.9 µg/ml
Candida albicans [36] = assay: Antibiofilm activity against Candida albicans ATCC 10231 assessed as reduction in preformed biofilm production by biofilm formation assay; assay type: functional, organism-based
Summary of the method: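 After PBS washes, XTT 0.5 mg/mL with 1 µM menadione added, 3 h at 37 °C in the dark; absorbance read at 450 nm.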

SMILES: O=C(NNc1cccc(Cl)c1)c1ccccn1
- MIC (Candida albicans [1]): 0.12 µg/mL (≈ 0.484 µM)
- MIC (Candida albicans [2]): 0.98 µg/mL (≈ 3.96 µM)
- MIC (Candida albicans [3]): 0.98 µg/mL (≈ 3.96 µM)
- MIC (Candida albicans [4]): 0.49 µg/mL (≈ 1.98 µM)
- MIC (Candida albicans [5]): 0.98 µg/mL (≈ 3.96 µM)
- MIC (Candida albicans [6]): 0.98 µg/mL (≈ 3.96 µM)
- MIC (Candida albicans [7]): 0.49 µg/mL (≈ 1.98 µM)
- MIC (Nakaseomyces glabratus [8]): 1.95 µg/mL (≈ 7.87 µM)
- MIC (Pichia kudriavzevii [9]): 0.49 µg/mL (≈ 1.98 µM)
- MIC (Nakaseomyces glabratus [10]): 1.95 µg/mL (≈ 7.87 µM)
- MIC ([Candida] auris [11]): 0.98 µg/mL (≈ 3.96 µM)
- MIC ([Candida] auris [12]): 0.98 µg/mL (≈ 3.96 µM)
- MIC (Cryptococcus neoformans): 0.12 µg/mL (≈ 0.484 µM)
- MIC (Aspergillus terreus): 0.98 µg/mL (≈ 3.96 µM)
- MIC (Aspergillus fumigatus [13]): > 31.3 µg/mL
- MIC (Aspergillus flavus): > 31.3 µg/mL
- MIC (Aspergillus nidulans): 0.24 µg/mL (≈ 0.969 µM)
- MIC (Aspergillus fumigatus [14]): > 31.3 µg/mL
- MIC (Aspergillus fumigatus [15]): > 31.3 µg/mL
- MIC ([Candida] auris [16]): 0.98 µg/mL (≈ 3.96 µM)
- MIC ([Candida] auris [17]): 0.49 µg/mL (≈ 1.98 µM)
- MIC ([Candida] auris [18]): 0.49 µg/mL (≈ 1.98 µM)
- MIC ([Candida] auris [19]): 0.98 µg/mL (≈ 3.96 µM)
- MIC ([Candida] auris [20]): 0.49 µg/mL (≈ 1.98 µM)
- MIC ([Candida] auris [21]): 0.24 µg/mL (≈ 0.969 µM)
- MIC ([Candida] auris [22]): 0.49 µg/mL (≈ 1.98 µM)
- MIC ([Candida] auris [23]): 0.49 µg/mL (≈ 1.98 µM)
- MIC ([Candida] auris [24]): 0.49 µg/mL (≈ 1.98 µM)
- MIC ([Candida] auris [25]): 0.49 µg/mL (≈ 1.98 µM)
- MIC (Candida duobushaemulonii [26]): 0.24 µg/mL (≈ 0.969 µM)
- MIC (Candida duobushaemulonii [27]): 0.24 µg/mL (≈ 0.969 µM)
- MIC ([Candida] haemuloni [28]): 0.12 µg/mL (≈ 0.484 µM)
- MIC (Candida duobushaemulonii [29]): 12 µg/mL (≈ 48.4 µM)
- MIC ([Candida] haemuloni [30]): ≤ 0.06 µg/mL
- MIC (Kodamaea ohmeri): 0.12 µg/mL (≈ 0.484 µM)
- MIC (Pichia kudriavzevii [31]): 0.12 µg/mL (≈ 0.484 µM)
- MIC (Clavispora lusitaniae): 0.98 µg/mL (≈ 3.96 µM)
- MIC (Saccharomyces cerevisiae [32]): 0.98 µg/mL (≈ 3.96 µM)
- MIC (Saccharomyces cerevisiae [33]): 0.98 µg/mL (≈ 3.96 µM)
- Activity (J774.A1): Non-Toxic
- Activity (HEK293): Non-Toxic
- Activity (HepG2): Non-Toxic
- Activity (Candida albicans [34]): Dose-Dependent Effect
- Activity (Candida albicans [35]): Active
- Activity (Candida albicans [36]): inactive

Source: ChEMBL document CHEMBL5329156, “Discovery and development of novel substituted monohydrazides as potent antifungal agents” (RSC Med Chem, 2023)
